Data: paper PMC3309561 (Biochimica et biophysica acta, 2010)

Tested on: 15 base pair duplex DNA
Experiment: Near-UV circular dichroism / UV absorbance titration of duplex DNA with peptide
Type: binding
Conditions: UV absorbance spectra during titration of duplex DNA, room temperature
Method in brief: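 15 bp duplex DNA at 1.66 µM (typically 1–2 µM) was titrated at room temperature with small additions of a 5 mg/ml peptide stock. UV absorbance was acquired at the same time as the near-UV CD, in a 10 mm cell from 340 to 220 nm, across increasing peptide/DNA molar ratios. Uncorrected spectra show light scattering; zeroed spectra (340 nm) track 260 nm absorbance.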

Substance: GIGKFLHSAKKFGKAFVGEIMNS-NH2 [Magainin 2 amide]
- Turbidity (light scattering) above 310 nm of DNA with peptide: absence of turbidity
